Data taken from paper PMC7196279 (Biomedicine & pharmacotherapy = Biomedecine & …, 2020).
Where two headings read alike, the source gives them in different places. Bridges are numbered along the chain shown (N, C = ends). Where no end group is shown, it is not given here.

Legend:
[1] = system: Ca^2+-activated K^+ channels; assay type: cell-based, Chinese hamster; settings: hOT receptor CHO cells, inhibitor pretreatment
[2] = system: Ca^2+-activated K^+ channels; settings: hOT receptor CHO cells, cited from earlier work
[3] = system: Ca^2+-activated K^+ channels; assay type: cell-based, Chinese hamster; settings: mOT receptor CHO cells, inhibitor pretreatment
[4] = system: Ca^2+-activated K^+ channels; assay type: cell-based, Chinese hamster; settings: tOT receptor CHO cells; for inhibition of AVP induced hyperpolarization / inhibition of Leu^8-OT induced hyperpolarization / inhibition of Pro^8-OT induced hyperpolarization: inhibitor pretreatment
Summary of the method: (§1)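 Receptor-expressing CHO-K1 cells were loaded with FMP Blue in Locke's buffer (pH 7.4) at 37 °C for 35 min. Paxilline, TRAM-34 and/or apamin were then added, followed by 10 min more incubation. Baseline was read for 60 s, then log concentrations of agonist were added and ex 530/em 565 nm was read every 2 s for 200 s. NS-1619 or SKA-31 stimulation followed paxilline (30 μM) or TRAM-34 pretreatment respectively. Response was FMIN − F0. N = 3 experiments, 10 replicates per dose.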

[5] = system: Ca^2+-activated K^+ channels; assay type: cell-based, Chinese hamster; settings: qOT receptor CHO cells; for inhibition of AVP induced hyperpolarization / inhibition of Leu^8-OT induced hyperpolarization / inhibition of Pro^8-OT induced hyperpolarization: inhibitor pretreatment
Summary of the method: as §1

[6] = system: Ca^2+-activated K^+ channels; settings: mOT receptor CHO cells, cited from earlier work
[7] = biological target: Human Kappa-opioid (κO) receptor (Homo sapiens, UniProt P41145); experiment: Membrane potential assay in κOR-CHO cells; assay type: cell-based; settings: κOR-CHO cells pretreated with pertussis toxin
Chain of Human Kappa-opioid (κO) receptor (P41145 whole entry): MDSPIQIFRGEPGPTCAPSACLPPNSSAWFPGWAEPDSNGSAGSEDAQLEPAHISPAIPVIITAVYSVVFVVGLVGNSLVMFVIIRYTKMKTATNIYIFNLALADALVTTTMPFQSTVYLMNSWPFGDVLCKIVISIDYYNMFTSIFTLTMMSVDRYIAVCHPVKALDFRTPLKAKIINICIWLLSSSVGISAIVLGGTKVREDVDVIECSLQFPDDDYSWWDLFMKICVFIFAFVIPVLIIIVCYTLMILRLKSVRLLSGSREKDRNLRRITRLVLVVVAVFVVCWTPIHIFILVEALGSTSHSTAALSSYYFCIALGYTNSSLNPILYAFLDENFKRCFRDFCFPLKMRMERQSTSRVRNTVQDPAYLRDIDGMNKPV

Gi/o = assay type: cell-based; settings: PTX 150 ng/ml
[8] = system: sarco/endoplasmic reticulum calcium ATPase (SERCA); assay type: cell-based; settings: all four lines, thapsigargin pretreatment 1 μM final concentration
Summary of the method: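 Fluo-3 AM-loaded cells (60 min, 37 °C) were washed four times and treated with thapsigargin (1 μM final) for 5 min. The Ca2+ mobilization assay was then run with agonist concentration series, with untreated controls in parallel on the same plates. The Fluo-3 read was FMAX − F0. N = 3 experiments, five replicates per dose.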

[9] = system: sarco/endoplasmic reticulum calcium ATPase (SERCA); assay type: cell-based; settings: all four OT receptor cell lines, thapsigargin pretreatment
Summary of the method: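 Cells were incubated with FMP Blue in Locke's buffer at 37 °C for 40 min. Thapsigargin was added, followed by 5 min more incubation. The membrane potential assay was then run with agonist concentration series. Fluorescence was read at ex 530/em 565 nm every 2 s for 200 s after a 60 s baseline. Response was FMIN − F0.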

[10] = biological target: T1, macaque oxytocin receptor (qOTR) (Macaca mulatta, UniProt P56494); experiment: Ca2+ mobilization assay; assay type: cell-based
T1 sequence (P56494 1-389): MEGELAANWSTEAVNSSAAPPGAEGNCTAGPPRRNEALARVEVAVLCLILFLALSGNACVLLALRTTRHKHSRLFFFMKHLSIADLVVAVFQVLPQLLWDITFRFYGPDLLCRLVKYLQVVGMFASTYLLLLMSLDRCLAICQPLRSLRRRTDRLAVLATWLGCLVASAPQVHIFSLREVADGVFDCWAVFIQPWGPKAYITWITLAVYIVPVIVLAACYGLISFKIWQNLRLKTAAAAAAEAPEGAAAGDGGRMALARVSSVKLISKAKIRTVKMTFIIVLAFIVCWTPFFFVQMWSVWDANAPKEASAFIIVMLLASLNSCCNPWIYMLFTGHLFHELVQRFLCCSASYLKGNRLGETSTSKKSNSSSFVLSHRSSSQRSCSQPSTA

## CC(C)(O)[C@H]1O[C@H]2CC[C@@]3(C)[C@@](O)(CC[C@H]4Cc5c([nH]c6ccccc56)[C@@]43C)C2=CC1=O [paxilline]
[1]
  inhibition of AVP induced hyperpolarization: 52%
[2]
  effect on BKCa activator NS-1619 response: inhibited
[3]
  inhibition of AVP induced hyperpolarization: 20%
[4]; 30 μM paxilline
  block of NS-1619 evoked hyperpolarization: 80%
[4]
  inhibition of AVP induced hyperpolarization: 13%
  inhibition of Leu^8-OT induced hyperpolarization: 38%
  inhibition of Pro^8-OT induced hyperpolarization: 39%
[5]; 30 μM paxilline
  block of NS-1619 evoked hyperpolarization: 72%
[5]
  inhibition of AVP induced hyperpolarization: 20%
  inhibition of Leu^8-OT induced hyperpolarization: 46%
  inhibition of Pro^8-OT induced hyperpolarization: 35%
[6]
  effect on BKCa activator NS-1619 response: inhibited

## Pertussis toxin
[7]
  effect on DynorphinA1-13-NH2 hyperpolarizing response: abolished
Gi/o; any of the four cell lines (mOTR, tOTR, qOTR, hOTR)
  effect on AVP induced hyperpolarization: did not inhibit
Gi/o; tOT or qOT receptor cell lines
  effect on Leu^8-OT induced hyperpolarization: did not inhibit
  effect on Pro^8-OT induced hyperpolarization: did not inhibit

## Clc1ccccc1C(c1ccccc1)(c1ccccc1)n1cccn1 [TRAM-34]
[1]
  inhibition of AVP induced hyperpolarization: 61%
[2]
  effect on hyperpolarizing response to KCa3.1 channel opener SKA31: inhibited
[3]
  inhibition of AVP induced hyperpolarization: 33%
[4]; 300 nM TRAM-34 pretreatment
  inhibition of SKA-31 hyperpolarization: 78%
[4]
  inhibition of AVP induced hyperpolarization: 25%
  inhibition of Leu^8-OT induced hyperpolarization: 38%
  inhibition of Pro^8-OT induced hyperpolarization: 37%
[5]; 300 nM TRAM-34 pretreatment
  inhibition of SKA-31 hyperpolarization: 92%
[6]
  effect on hyperpolarizing response to KCa3.1 channel opener SKA31: inhibited

## apamin: selective inhibitor of SKCa channels (CNCKAPETALCARRCQQH-NH2; disulfide 1-11, 3-15; UniProt P01500 28-45, looked up)
[1]
  inhibition of AVP induced hyperpolarization: did not significantly affect
[1]; listed as Apamin
  inhibition of AVP induced hyperpolarization: ≤ 15%
[2]; apamin pretreatment
  contribution to (inhibition of) Leu^8-OT induced membrane hyperpolarization: ≤ 15%
  contribution to (inhibition of) Pro^8-OT induced membrane hyperpolarization: ≤ 15%
[3]
  inhibition of AVP induced hyperpolarization: did not significantly affect
[3]; listed as Apamin
  inhibition of AVP induced hyperpolarization: ≤ 15%
[4]
  inhibition of AVP induced hyperpolarization: did not significantly affect
  inhibition of Leu^8-OT induced hyperpolarization: ≤ 15%
  inhibition of Pro^8-OT induced hyperpolarization: ≤ 15%
[4]; listed as Apamin
  inhibition of AVP induced hyperpolarization: ≤ 15%
[5]
  inhibition of AVP induced hyperpolarization: did not significantly affect
  inhibition of Leu^8-OT induced hyperpolarization: ≤ 15%
  inhibition of Pro^8-OT induced hyperpolarization: ≤ 15%
[5]; listed as Apamin
  inhibition of AVP induced hyperpolarization: ≤ 15%
[6]; apamin pretreatment
  contribution to (inhibition of) Leu^8-OT induced membrane hyperpolarization: ≤ 15%
  contribution to (inhibition of) Pro^8-OT induced membrane hyperpolarization: ≤ 15%

## C/C=C(/C)C(=O)O[C@H]1C(C)=C2[C@H]([C@@H]1OC(=O)CCCCCCC)[C@@](C)(OC(C)=O)C[C@H](OC(=O)CCC)[C@@]1(O)[C@H]2OC(=O)[C@@]1(C)O [thapsigargin]
[8]
  effect on AVP and OT-analog evoked increases in Ca2+: blocked
[9]
  effect on hyperpolarization produced by AVP, Leu^8-OT, and Pro^8-OT: eliminated

## NC(=O)CC[C@@H]1NC(=O)[C@H](Cc2ccccc2)NC(=O)[C@H](Cc2ccc(O)cc2)NC(=O)[C@@H](N)CSSC[C@@H](C(=O)N2CCC[C@H]2C(=O)N[C@@H](CCCN=C(N)N)C(=O)NCC(N)=O)NC(=O)[C@H](CC(N)=O)NC1=O [AVP, arginine vasopressin]
[10]
  EC50: 49.8 nM
